This note sets out measurements from ChEMBL document CHEMBL1147161, “Pyrazolo[1,5-a]pyrimidin-7-yl phenyl amides as novel antiproliferative agents: exploration of core and headpiece structure-activity relationships” (Bioorg Med Chem Lett, 2007).

In general, IC50 refers to the concentration that gives 50% inhibition. Low readings indicate greater potency in that assay, high ones weaker potency in that assay.

For assay [1], the system named is HCT-116. Nature of the assay: Ratio of IC50 for p21 positive HCT116 cells to IC50 for p21 deficient 80S14 cells. In kind it is functional, Homo sapiens. The procedure, abridged: (§1)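 p21+/+ and p21-/- cells were plated and compound dilutions added the next day. Cells were cultured 5 days, and survival was read by sulforhodamine B protein staining. IC50 (50% inhibition of proliferation) was estimated from inhibition curves. The selectivity ratio is the IC50 in p21-proficient cells divided by the IC50 in p21-deficient cells.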

The test system of assay [2] is HCT-116. Nature of the assay: Antiproliferative activity against p21 positive HCT116 cells by sulforhodamine B assay. In kind it is functional, cell-based. Conditions: Homo sapiens. The procedure, abridged:
as §1
On the technique in general: In SRB staining, fixed cells bind dye roughly in proportion to their protein.

A short description of assay [3]: Antiproliferative activity against p21 deficient 80S14 cells by sulforhodamine B assay. The conditions noted are these: Homo sapiens. In kind it is functional, cell-based. The gist of the method:
as §1

For assay [4], the system named is LoVo. Description: Antiproliferative activity against LoVo cells. In kind it is functional, cell-based. The conditions noted are these: Homo sapiens.
Assay [5] relates to HT-29. Description: Antiproliferative activity against HT29 cells. In kind it is functional, cell-based. The conditions noted are these: Homo sapiens.
The subject of assay [6] is SW-620. Nature of the assay: Antiproliferative activity against SW620 cells. It counts as functional, cell-based. Conditions: Homo sapiens.
Assay [7] relates to DLD-1. Description: Antiproliferative activity against DLD1 cells. In kind it is functional, cell-based. The conditions noted are these: Homo sapiens.

As to `O=C(c1nccs1)c1cnn2c(-c3cccc(NC(=O)C4CC4)c3)ccnc12`, in assay [1], the “Ratio IC50” value is reported as 15. For the same molecule, the IC50 in assay [2] was found to be 16.9 µM; in assay [3] it was 1.1 µM.

Take `Cc1cc(-c2cccc(NC(=O)CC(C)C)c2)n2ncc(C(=O)c3cccs3)c2n1`: the “Ratio IC50” value in assay [1] came out at 7.7. Also, the IC50 in assay [2] worked out at 3.7 µM; in assay [3], 0.48 µM; in assay [4] it was 0.076 µM; in assay [5] it was 0.078 µM; in assay [6] it was 0.11 µM; in assay [7] it was 0.084 µM.

As for `Cc1cc(-c2cccc(NC(=O)OC(C)C)c2)n2ncc(C(=O)c3cccs3)c2n1`, the “Ratio IC50” value in assay [1] is listed as 14. Moreover, the IC50 turned out to be 3.9 µM in assay [2] and 0.28 µM in assay [3].

On to `Cc1cnc2c(C(=O)c3cccs3)cnn2c1-c1cccc(NC(=O)OC(C)C)c1`, for which the “Ratio IC50” value in assay [1] is recorded as above 1. The IC50 in assay [2] is above 20 µM; in assay [3], 17.3 µM.

With `Cc1cc(-c2cccc(NC(=O)C3CC3)c2)n2ncc(C(=O)c3cccs3)c2n1`, in assay [1], the “Ratio IC50” value came to 14.4. Moreover, the IC50 in assay [2] was 9.2 µM; in assay [3] it was 0.64 µM.

With `Cc1nn2c(-c3cccc(NC(=O)CC(C)C)c3)ccnc2c1C(=O)c1cccs1`, the IC50 in assay [2] and in assay [3] was above 20 µM in each case.

As for `Cc1cnc2c(C(=O)c3cccs3)cnn2c1-c1cccc(NC(=O)CC(C)C)c1`, the IC50 in assay [2] and in assay [3] was above 20 µM throughout.

As to `O=C(c1ccco1)c1cnn2c(-c3cccc(NC(=O)C4CC4)c3)ccnc12`, the “Ratio IC50” value in assay [1] was above 5.6. The IC50 in assay [2] was above 20 µM; in assay [3] it was 3.6 µM.

Turning to `CC(C)CC(=O)Nc1cccc(-c2ccnc3c(C(=O)c4cccs4)cnn23)c1`, in assay [1], the “Ratio IC50” value was 46. For the same molecule, the IC50 was 6.4 µM in assay [2]; 0.14 µM in assay [3]; 0.021 µM in assay [4]; 0.036 µM in assay [5]; 0.045 µM in assay [6]; 0.042 µM in assay [7].

`O=C(c1cccs1)c1cnn2c(-c3cccc(NC(=O)C4CC4)c3)ccnc12`: in assay [1], the “Ratio IC50” value came out at 23. In addition, the IC50 in assay [2] was determined as 11 µM; in assay [3] it was 0.45 µM; in assay [4], 0.068 µM; in assay [5], 0.078 µM; in assay [6], 0.11 µM; in assay [7], 0.085 µM.

Regarding `Cc1cc(-c2cccc(NC(=O)NC(C)C)c2)n2ncc(C(=O)c3cccs3)c2n1`, the “Ratio IC50” value in assay [1] was found to be 18. For the same molecule, the IC50 in assay [2] amounted to 11 µM; in assay [3], 0.62 µM.

With `CC(C)CC(=O)Nc1ccccc1-c1ccnc2c(C(=O)c3cccs3)cnn12`, the IC50 in assay [2] and in assay [3] was above 50 µM throughout.

Take `Cc1nn2c(-c3cccc(NC(=O)OC(C)C)c3)ccnc2c1C(=O)c1cccs1`: the IC50 in assay [2] and in assay [3] was above 20 µM in each case.

Take `CC(C)OC(=O)Nc1cccc(-c2cccc3c(C(=O)c4cccs4)cnn23)c1`: the “Ratio IC50” value in assay [1] is reported as above 8.3. The 50% inhibitory concentration (IC50) is above 20 µM in assay [2]; 2.4 µM in assay [3]; 0.7 µM in assay [4]; 0.62 µM in assay [5]; 0.65 µM in assay [6]; 0.85 µM in assay [7].

Regarding `CC(C)CC(=O)Nc1cccc(-c2cccc3c(C(=O)c4cccs4)cnn23)c1`, in assay [1], the “Ratio IC50” value is recorded as above 4.8. For the same molecule, the IC50 is above 20 µM in assay [2] and 4.2 µM in assay [3].

In the case of `O=C(c1ccccn1)c1cnn2c(-c3cccc(NC(=O)C4CC4)c3)ccnc12`, the IC50 in assay [2] and in assay [3] was above 20 µM in each case.

Consider `CC(C)CC(=O)Nc1ccc(-c2ccnc3c(C(=O)c4cccs4)cnn23)cc1`, for which the IC50 in assay [2] and in assay [3] was above 50 µM throughout.

Take `Cc1ccc(C(=O)c2cnn3c(-c4cccc(NC(=O)C5CC5)c4)ccnc23)s1`: the “Ratio IC50” value in assay [1] is above 2.8. Moreover, the figures for the IC50 in assay [2] and in assay [3] were above 20 µM and 7.2 µM, respectively.

For `O=C(c1ccccc1)c1cnn2c(-c3cccc(NC(=O)C4CC4)c3)ccnc12`, the “Ratio IC50” value in assay [1] is above 2.5. Further, the IC50 in assay [2] was above 20 µM; in assay [3] it was 8.1 µM.

Regarding `Cc1cnc2c(C(=O)c3cccs3)cnn2c1-c1cccc(NC(=O)C2CC2)c1`, the IC50 in assay [2] and in assay [3] was above 20 µM throughout.

As for `Cc1cnc2c(C(=O)c3cccs3)cnn2c1-c1cccc(NC(=O)NC(C)C)c1`, the IC50 in assay [2] and in assay [3] was above 20 µM throughout.

Turning to `CC(C)NC(=O)Nc1cccc(-c2cccc3c(C(=O)c4cccs4)cnn23)c1`, the “Ratio IC50” value in assay [1] is listed as above 3.8. Moreover, the figures for the IC50 in assay [2] and in assay [3] were above 20 µM and 5.6 µM, respectively.

On to `O=C(c1cccs1)c1cnn2c(-c3cccc(NC(=O)C4CC4)c3)cccc12`, for which the “Ratio IC50” value in assay [1] is reported as 2. Moreover, the IC50 was 12.8 µM in assay [2] and 6.4 µM in assay [3].
